Assays:
Format in all cases: functional
HepG2 [1] = test: Viability of human HepG2 cells in presence of 5 J/cm2 light at 15 uM relative to control by MTT assay; conditions: HepG2, light or radiation study, read-out: Survival
Procedure, shortened: (§1)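 HepG2 cells were plated 50000/well, grown overnight, then loaded 20 h with drug in DMEM/0.8% BSA. After rinsing into complete DMEM they were irradiated with a 670 nm laser at 20 mW/cm2 fluence rate. They were then incubated 24 h at 37 °C, given MTT 0.5 mg/mL for 2 h, solubilised in acidified 2-propanol, and A570 was read. Viability is versus untreated cells (100%), 3 wells/condition, 3-8 experiments, mean ± standard error.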

HepG2 [2] = test: Viability of human HepG2 cells in presence of 7.5 J/cm2 light at 1 uM relative to control by MTT assay; conditions: HepG2, light or radiation study, read-out: Survival; procedure, shortened: as §1
HepG2 [3] = test: Viability of human HepG2 cells in presence of 1 J/cm2 light at 15 uM relative to control by MTT assay; conditions: HepG2, light or radiation study, read-out: Survival; procedure, shortened: as §1
HepG2 [4] = test: Viability of human HepG2 cells in presence of 1 J/cm2 light at 5 uM relative to control by MTT assay; conditions: HepG2, light or radiation study, read-out: Survival; procedure, shortened: as §1
HepG2 [5] = test: Viability of human HepG2 cells in presence of 5 J/cm2 light at 30 uM relative to control by MTT assay; conditions: HepG2, light or radiation study, read-out: Survival; procedure, shortened: as §1
HepG2 [6] = test: Viability of human HepG2 cells in presence of 5 J/cm2 light at 5 uM relative to control by MTT assay; conditions: HepG2, light or radiation study, read-out: Survival; procedure, shortened: as §1
HepG2 [7] = test: Viability of human HepG2 cells in presence of 1 J/cm2 light at 1 uM relative to control by MTT assay; conditions: HepG2, light or radiation study, read-out: Survival; procedure, shortened: as §1
HepG2 [8] = test: Viability of human HepG2 cells at 30 uM relative to control by MTT assay; conditions: read-out: Survival
Procedure, shortened: (§2)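 HepG2 cells seeded 50000/well in complete DMEM and grown overnight at 37 °C. They were then exposed for 20 h to drug in DMEM with 0.8% BSA and rinsed. Cells were kept in dark with no illumination, then incubated 24 h at 37 °C. MTT 0.5 mg/mL was given for 2 h and solubilised in 70% 2-propanol/0.1 M HCl, with A570 read. Viability is relative to untreated cells (100%), 3 wells/condition, 3-8 experiments, mean ± standard error.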

HepG2 [9] = test: Viability of human HepG2 cells in presence of 7.5 J/cm2 light at 30 uM relative to control by MTT assay; conditions: HepG2, light or radiation study, read-out: Survival; procedure, shortened: as §1
HepG2 [10] = test: Viability of human HepG2 cells at 5 uM relative to control by MTT assay; conditions: read-out: Survival; procedure, shortened: as §2
HepG2 [11] = test: Viability of human HepG2 cells in presence of 7.5 J/cm2 light at 5 uM relative to control by MTT assay; conditions: HepG2, light or radiation study, read-out: Survival; procedure, shortened: as §1
HepG2 [12] = test: Viability of human HepG2 cells at 1 uM relative to control by MTT assay; conditions: read-out: Survival; procedure, shortened: as §2
HepG2 [13] = test: Viability of human HepG2 cells in presence of 1 J/cm2 light at 30 uM relative to control by MTT assay; conditions: HepG2, light or radiation study, read-out: Survival; procedure, shortened: as §1
HepG2 [14] = test: Viability of human HepG2 cells at 15 uM relative to control by MTT assay; conditions: read-out: Survival; procedure, shortened: as §2
HepG2 [15] = test: Viability of human HepG2 cells in presence of 7.5 J/cm2 light at 15 uM relative to control by MTT assay; conditions: HepG2, light or radiation study, read-out: Survival; procedure, shortened: as §1
HepG2 [16] = test: Viability of human HepG2 cells in presence of 5 J/cm2 light at 1 uM relative to control by MTT assay; conditions: HepG2, light or radiation study, read-out: Survival; procedure, shortened: as §1

## C=Cc1c(C)c2cc3[nH]c(c4c5nc(cc6nc(cc1[nH]2)C(C)=C6CC)C(C)=C5C(=O)C4)[C@@](C)(CCC(=O)NCC(=O)N[C@@H](CC(=O)O)C(=O)N[C@@H](CCC(=O)O)C(=O)N[C@H](C(=O)N[C@@H](CC(=O)O)C(=O)NCC(=O)N[C@@H](CO)C(=O)NCC(=O)N[C@@H](CCCCNC(=O)CCCN(C)c1ccc(/N=N/c2ccc4nc5ccc(N(CC)CC)cc5[n+](-c5ccccc5)c4c2)cc1)C(=O)O)C(C)C)C3(C)C
HepG2 [1]
  viability at 15 µM: 11%
HepG2 [2]
  viability at 1 µM: 6%
HepG2 [3]
  viability at 15 µM: 56%
HepG2 [4]
  viability at 5 µM: 86%
HepG2 [5]
  viability at 30 µM: 7%
HepG2 [6]
  viability at 5 µM: 20%
HepG2 [7]
  viability at 1 µM: 90%
HepG2 [8]
  viability at 30 µM: 117%
HepG2 [9]
  viability at 30 µM: 4%
HepG2 [10]
  viability at 5 µM: 105%
HepG2 [11]
  viability at 5 µM: 4%
HepG2 [12]
  viability at 1 µM: 106%
HepG2 [13]
  viability at 30 µM: 41%
HepG2 [14]
  viability at 15 µM: 108%
HepG2 [15]
  viability at 15 µM: 5%
HepG2 [16]
  viability at 1 µM: 58%

Reference: ChEMBL document CHEMBL1138051, “Photodynamic therapy agent with a built-in apoptosis sensor for evaluating its own therapeutic outcome in situ” (2006)
